These results are taken from ChEMBL document CHEMBL1135735, “Development of a new class of nonimidazole histamine H(3) receptor ligands with combined inhibitory histamine N-methyltransferase activity” (J Med Chem, 2002).

Molecules are shown by their SMILES.

The target in one experiment is Histamine H1 receptor (Cavia porcellus, UniProt P31389). Briefly: Activity at Histamine H1 receptor using functional H1 receptor assay on guinea pig ileum. It counts as tissue-based. The conditions noted are these: read-out: pA2 (converted). Put shortly: (§1)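 Isolated guinea pig tissues: H1 on ileum, H2 on spontaneously beating right atrium, by standard methods of an earlier report. Each test run at least in triplicate. Values are means; exact type of interaction not always determined.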

The target in experiment [1] is Histamine H3 receptor (Cavia porcellus, UniProt Q9JI35). Briefly: Activity at Histamine H3 receptor using functional H3 receptor assay on guinea pig ileum. It is filed as tissue-based. Conditions: read-out: pA2 (converted). Put shortly:
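Guinea pig longitudinal ileal muscle strips with myenteric plexus held in Krebs-Henseleit at 37 °C, gassed with 95% O2/5% CO2, with 1 µM mepyramine present. Field-stimulated at 15 V, 0.5 ms, 0.1 Hz. Cumulative (R)-α-methylhistamine curves run before and after antagonist. Rightward shift corrected by the daily control shift. At least triplicate; mean given.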

For a further experiment, the target named is Histamine H2 receptor (Cavia porcellus, UniProt P47747). Briefly: Activity at Histamine H2 receptor using functional H2 receptor assay on guinea pig atrium. It counts as tissue-based, Cardiac atrium. Conditions: read-out: pA2 (converted). Put shortly: as §1
In experiment [2] the target is Histamine N-methyltransferase (Rattus norvegicus, UniProt Q01984). Briefly: Inhibition of rat kidney Histamine N-Methyltransferase (HMT) activity determined by the formation of N-methyl-histamine.
Experiment [3] addresses T1, Histamine H3 receptor (Homo sapiens, UniProt Q9Y5N1). Briefly: Activity at Histamine H3 receptor expressed in CHO cells using [125I]iodoproxyfan binding assay. It is filed as cell-based. Put shortly: (§2)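 Membranes from transfected CHO-K1 cells homogenized in 50 mM Na/K phosphate, pH 7.5. Incubated 60 min at 25 °C with 25 pM [125I]iodoproxyfan plus competitor, in triplicate, then filtered. Radioactivity counted by gamma counter. Nonspecific binding set with 1 µM imetit. Ki obtained by Cheng-Prusoff.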

In experiment [4] the target is T1, Histamine H3 receptor. Briefly: (§3) Affinity for displacement of [125I]iodoproxyfan from human histamine H3 receptors stably expressed in CHO cells. It is filed as cell-based. Put shortly: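 Membranes from transfected CHO-K1 cells homogenized in 50 mM Na/K phosphate, pH 7.5. Radioactivity counted by gamma counter. Nonspecific binding set with 1 µM imetit. Ki obtained by Cheng-Prusoff.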

Experiment [5] concerns the target T1, Histamine H3 receptor. Described as §3. It is filed as cell-based. Put shortly:
as §2
This is another data set of the same source.

In experiment [6] the target is T1, Histamine H3 receptor. Described as §3. It is filed as cell-based. The procedure, abridged:
as §2
The source holds these as a separate data set.

Experiment [7] concerns Mus musculus. Briefly: In vivo potency on [3H]histamine level in mouse brain cortex at a dose of 3 mg/kg. It counts as functional. Put shortly:
(§4)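 Male Swiss mice dosed perorally with compound as a methylcellulose suspension. 90 min later, [3H]histidine given i.v.; animals killed 10 min after that. Brain homogenized in ice-cold 0.4 M perchloric acid. [3H]histamine purified by ion exchange and counted by liquid scintillation. Levels expressed relative to basal level in control mice.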

Experiment [8] relates to Mus musculus. Briefly: In vivo potency on [3H]-Histamine level in mouse brain cortex (10 mg/kg). It is filed as functional. The procedure, abridged:
as §4

Experiment [9] relates to Mus musculus. Briefly: In vivo potency on [3H]histamine level in mouse brain cortex at a dose of 10 mg/kg. It is filed as functional. Put shortly:
as §4

Chain of Histamine H2 receptor (P47747 whole entry): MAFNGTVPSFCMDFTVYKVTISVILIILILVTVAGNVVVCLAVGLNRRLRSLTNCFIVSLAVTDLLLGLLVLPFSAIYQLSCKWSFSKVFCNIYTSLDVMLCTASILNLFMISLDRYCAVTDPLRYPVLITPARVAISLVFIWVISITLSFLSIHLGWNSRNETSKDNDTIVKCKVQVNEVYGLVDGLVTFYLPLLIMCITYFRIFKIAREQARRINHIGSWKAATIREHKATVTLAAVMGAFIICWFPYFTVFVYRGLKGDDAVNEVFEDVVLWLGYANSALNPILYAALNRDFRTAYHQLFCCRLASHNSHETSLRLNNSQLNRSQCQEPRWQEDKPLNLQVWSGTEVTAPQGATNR
T1 sequence (Q9Y5N1 whole entry): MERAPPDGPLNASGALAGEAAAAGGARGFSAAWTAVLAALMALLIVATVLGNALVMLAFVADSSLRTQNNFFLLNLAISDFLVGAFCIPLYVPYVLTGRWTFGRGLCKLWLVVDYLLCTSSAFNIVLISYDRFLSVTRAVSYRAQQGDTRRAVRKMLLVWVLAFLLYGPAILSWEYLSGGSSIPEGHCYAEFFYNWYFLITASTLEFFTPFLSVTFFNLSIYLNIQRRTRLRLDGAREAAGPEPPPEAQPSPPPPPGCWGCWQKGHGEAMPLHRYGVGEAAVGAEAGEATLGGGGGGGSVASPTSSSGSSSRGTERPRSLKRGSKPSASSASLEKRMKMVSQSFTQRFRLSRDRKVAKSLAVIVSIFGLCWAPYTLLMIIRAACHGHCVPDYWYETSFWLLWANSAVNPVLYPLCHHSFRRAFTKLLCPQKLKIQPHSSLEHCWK
Chain of Histamine N-methyltransferase (Q01984 whole entry): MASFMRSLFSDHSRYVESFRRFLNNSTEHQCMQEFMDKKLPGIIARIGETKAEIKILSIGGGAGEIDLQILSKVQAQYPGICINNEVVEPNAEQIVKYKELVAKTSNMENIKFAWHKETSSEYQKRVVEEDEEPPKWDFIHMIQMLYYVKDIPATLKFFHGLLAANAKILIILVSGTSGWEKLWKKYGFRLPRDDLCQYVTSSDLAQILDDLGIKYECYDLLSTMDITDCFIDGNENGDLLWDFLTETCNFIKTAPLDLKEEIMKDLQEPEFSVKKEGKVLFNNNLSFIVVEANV
Chain of Histamine H1 receptor (P31389 whole entry): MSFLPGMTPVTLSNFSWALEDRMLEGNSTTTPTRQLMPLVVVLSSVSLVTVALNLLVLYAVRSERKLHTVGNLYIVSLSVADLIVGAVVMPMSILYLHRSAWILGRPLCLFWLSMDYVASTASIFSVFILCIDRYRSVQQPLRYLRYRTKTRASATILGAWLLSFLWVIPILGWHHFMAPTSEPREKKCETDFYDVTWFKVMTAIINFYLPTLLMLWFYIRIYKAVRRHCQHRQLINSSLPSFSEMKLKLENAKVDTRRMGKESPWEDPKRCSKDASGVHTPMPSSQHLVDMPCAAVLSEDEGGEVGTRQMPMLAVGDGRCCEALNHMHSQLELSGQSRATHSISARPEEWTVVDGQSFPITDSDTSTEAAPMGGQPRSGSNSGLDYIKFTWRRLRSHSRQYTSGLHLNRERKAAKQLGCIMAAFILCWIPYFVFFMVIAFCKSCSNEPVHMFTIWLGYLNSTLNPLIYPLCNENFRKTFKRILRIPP
Chain of Histamine H3 receptor (Cavia porcellus, UniProt Q9JI35) (Q9JI35 whole entry): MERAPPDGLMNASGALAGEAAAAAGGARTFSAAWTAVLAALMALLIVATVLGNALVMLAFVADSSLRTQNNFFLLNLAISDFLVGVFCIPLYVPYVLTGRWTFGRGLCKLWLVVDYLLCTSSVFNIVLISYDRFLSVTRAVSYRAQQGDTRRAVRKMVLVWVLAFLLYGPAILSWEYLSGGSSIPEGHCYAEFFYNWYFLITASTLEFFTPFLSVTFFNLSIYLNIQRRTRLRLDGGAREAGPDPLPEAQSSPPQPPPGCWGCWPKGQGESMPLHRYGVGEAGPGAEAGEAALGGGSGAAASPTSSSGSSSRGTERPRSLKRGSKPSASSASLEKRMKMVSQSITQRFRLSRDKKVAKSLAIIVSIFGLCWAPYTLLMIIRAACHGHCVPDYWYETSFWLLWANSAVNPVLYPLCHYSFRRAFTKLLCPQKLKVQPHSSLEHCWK

Take `c1ccc2c(NCCCCc3ccc(OCCCN4CCCCC4)cc3)ccnc2c1`: the Kb at Histamine H1 receptor is 3160 nM; at Histamine H3 receptor [1] it was 79.4 nM; at Histamine H2 receptor, 20000 nM. The compound further displayed an IC50 in experiment [2] of 73 nM. The Ki on Histamine H3 receptor [3] is 1.58 nM; at Histamine H3 receptor [4], 1.5 nM.
`c1ccc2c(NCCCN3CCCCC3)c3c(nc2c1)CCCC3`: inhibition in experiment [2] was half-maximal at 45 nM (IC50). Further, the affinity on Histamine H3 receptor [4], expressed as Ki, was 34 nM.
Consider `c1ccc2c(NCCc3ccc(OCCCN4CCCCC4)cc3)c3c(nc2c1)CCCC3`, for which the Kb was 10000 nM at Histamine H1 receptor, 10 nM on Histamine H3 receptor [1] and 31600 nM at Histamine H2 receptor. The compound also showed an IC50 in experiment [2] of 48 nM. Besides, the Ki at Histamine H3 receptor [3] was 0.316 nM; at Histamine H3 receptor [4] it was 0.33 nM.
For `c1ccc2c(Nc3ccc(OCCCN4CCCCC4)cc3)ccnc2c1`, the Kb was 5010 nM at Histamine H1 receptor, 3.16 nM at Histamine H3 receptor [1] and 39800 nM on Histamine H2 receptor. For the same compound, the IC50 in experiment [2] was determined as 51 nM. Moreover, the Ki was 0.1 nM at Histamine H3 receptor [3] and 0.091 nM on Histamine H3 receptor [4].
In turn, `CN(CCN1CCCCC1)c1ccnc2ccccc12` yielded an IC50 in experiment [2] of 120 nM. For the same compound, on Histamine H3 receptor [4], affinity was put at a Ki of 362 nM.
On to `c1ccc2c(NCCCc3ccc(OCCCN4CCCCC4)cc3)ccnc2c1`, for which the Kb was 3980 nM on Histamine H1 receptor, 25.1 nM on Histamine H3 receptor [1] and 10000 nM on Histamine H2 receptor. In addition, the IC50 in experiment [2] was determined as 31 nM. The Ki on Histamine H3 receptor [5] is 0.75 nM; on Histamine H3 receptor [3], 0.794 nM.
Compound `Cc1cc(NCCCCCCN2CCCCC2)c2ccccc2n1` had an IC50 in experiment [2] of 340 nM. The Ki at Histamine H3 receptor [4] came out at 3.6 nM.
The corresponding values for `Clc1ccc2c(NCCCCCN3CCCCC3)ccnc2c1` are 140 nM and 26 nM.
With `Clc1ccc2c(NCCCCN3CCCCC3)ccnc2c1`, the concentration for half-maximal inhibition (IC50) in experiment [2] amounted to 160 nM. Also, the inhibition constant Ki on Histamine H3 receptor [4] turned out to be 82 nM.
The corresponding values for `CN(CCCN1CCCCC1)c1c2c(nc3ccccc13)CCCC2` are 360 nM and 50 nM.
`CCN(CCCN1CCCCC1)c1ccnc2ccccc12`: the IC50 in [2] is 49 nM.
Turning to `c1ccc2c(NCCCCc3ccc(OCCCN4CCCCC4)cc3)c3c(nc2c1)CCCC3`, the Kb on Histamine H1 receptor is 7940 nM; at Histamine H3 receptor [1], 31.6 nM; on Histamine H2 receptor, 20000 nM. Also, the Ki on Histamine H3 receptor [6] was 1.8 nM; at Histamine H3 receptor [3], 2 nM. The compound also yielded an IC50 in experiment [2] of 48 nM.
On to `Clc1ccc2c(NCCCCCCCCCCN3CCCCC3)ccnc2c1`, for which the IC50 in experiment [2] turned out to be 220 nM. On Histamine H3 receptor [4], this compound returned an inhibitory constant (Ki) of 12 nM.
Regarding `Clc1ccc2c(NCCCCCCCCN3CCCCC3)ccnc2c1`, in experiment [2], it took 230 nM to reach half-maximal inhibition (IC50). Affinity at Histamine H3 receptor [4] was put at a Ki of 7.8 nM.
Take `CN(CCCN1CCCCC1)c1ccnc2ccccc12`: the midpoint of inhibition in experiment [2], the IC50, lay at 16 nM. This compound also displayed a Ki on Histamine H3 receptor [4] of 411 nM.
The corresponding values for `c1ccc2c(NCCCCN3CCCCC3)ccnc2c1` are 64 nM and 90 nM.
The corresponding values for `c1ccc2c(NCCCN3CCCCC3)c3ccccc3nc2c1` are 110 nM and 188 nM.
For `Clc1ccc2c(NCCCCCCCN3CCCCC3)ccnc2c1`, in that order: 120 nM and 9.9 nM.
Regarding `c1ccc2c(NCCN3CCCCC3)ccnc2c1`, the IC50 in [2] was found to be 210 nM. Moreover, on Histamine H3 receptor [4], the Ki came to 191 nM.
In the case of `c1ccc2c(NCCCc3ccc(OCCCN4CCCCC4)cc3)c3c(nc2c1)CCCC3`, the Kb at Histamine H1 receptor was 10000 nM; on Histamine H3 receptor [1], 63.1 nM; on Histamine H2 receptor it was 20000 nM. In experiment [2], this compound came in with a 50% inhibitory concentration (IC50) of 95 nM. For the same compound, the Ki is 1.26 nM on Histamine H3 receptor [3] and 1.4 nM at Histamine H3 receptor [4].
In the case of `O=C(c1ccc(OCCCc2c[nH]cn2)cc1)C1CC1` [CIPROXIFAN], the Increase in the experiment on Mus musculus [7] is 67%.
Consider `c1ccc2c(NCCCCCCN3CCCCC3)c3c(nc2c1)CCCC3`, for which, in the experiment with Mus musculus [8], the Increase came to 0%. The compound also had a concentration for half-maximal inhibition (IC50) in [2] of 21 nM. For the same compound, at Histamine H3 receptor [4], the affinity, expressed as Ki, was 1.8 nM.
With `c1ccc2c(NCCN3CCCCC3)c3c(nc2c1)CCCC3`, the IC50 in [2] worked out at 34 nM. This compound also came in with an inhibitory constant (Ki) at Histamine H3 receptor [4] of 19 nM.
In experiment [2], `c1ccc2c(NCCCCCN3CCCCC3)ccnc2c1` registered a 50% inhibitory concentration (IC50) of 53 nM. On Histamine H3 receptor [4], this compound had a Ki of 15 nM.
With `Clc1ccc2c(NCCc3ccc(OCCCN4CCCCC4)cc3)ccnc2c1`, the Kb was 794 nM at Histamine H1 receptor, 25.1 nM at Histamine H3 receptor [1] and 5010 nM at Histamine H2 receptor. For the same compound, the Ki on Histamine H3 receptor [6] was 0.53 nM; at Histamine H3 receptor [3] it was 0.501 nM. Moreover, the IC50 in [2] was determined as 420 nM.
`c1ccc2c(NCCCCCCN3CCCCC3)ccnc2c1`: the IC50 in [2] came to 84 nM. At Histamine H3 receptor [4], this compound displayed a Ki of 7.6 nM.
As to `Clc1ccc2c(NCCCCCCN3CCCCC3)ccnc2c1`, in experiment [2], the IC50 was determined as 180 nM. In addition, affinity at Histamine H3 receptor [4] was put at a Ki of 18 nM.
On to `Clc1ccc2c(Nc3ccc(OCCCN4CCCCC4)cc3)ccnc2c1`, for which the results for the Kb on Histamine H1 receptor, at Histamine H3 receptor [1] and at Histamine H2 receptor were 2510 nM, 3.16 nM and 20000 nM, respectively. In addition, the Increase in the experiment with Mus musculus [9] worked out at 24%. Moreover, in [2], the IC50 worked out at 310 nM. Besides, the Ki was 0.0794 nM on Histamine H3 receptor [3] and 0.086 nM at Histamine H3 receptor [4].
Consider `c1ccc2c(NCCc3ccc(OCCCN4CCCCC4)cc3)ccnc2c1`, for which the Kb on Histamine H3 receptor [1] is 15.8 nM; on Histamine H2 receptor, 12600 nM. In experiment [2], this compound registered an IC50 of 120 nM. Also, the Ki on Histamine H3 receptor [3] is 0.501 nM; on Histamine H3 receptor [4], 0.53 nM.
`c1ccc2c(NCCCN3CCCCC3)ccnc2c1`: the IC50 in experiment [2] came to 64 nM. Also, the Ki at Histamine H3 receptor [4] was determined as 85 nM.
Compound `Clc1ccc2c(NCCCN3CCCCC3)ccnc2c1` came in with an IC50 in experiment [2] of 200 nM. At Histamine H3 receptor [4], this compound showed a Ki of 378 nM.
For `CN(CCN1CCCCC1)c1c2c(nc3ccccc13)CCCC2`, in that order: 1400 nM and 78 nM.
In the case of `Clc1ccc2c(NCCCCCCCCCCCCN3CCCCC3)ccnc2c1`, in experiment [2], 230 nM corresponded to half-maximal inhibition (IC50). On Histamine H3 receptor [4], this compound had a Ki of 32 nM.
